Source: ChEMBL document CHEMBL3580604, “Flavonoids from Matteuccia struthiopteris and Their Anti-influenza Virus (H1N1) Activity” (J Nat Prod, 2015)
Activity calls are given as the source filed them. The rule behind the calls is not given here.

What was measured:
[1] = test system: MDCK; experiment: Cytotoxicity against MDCK cells assessed as cell viability after 72 hrs by MTT assay; format: cell-based, Canis lupus familiaris; details: dog
[2] = target: Neuraminidase (Influenza A virus) (UniProt B4URF0); experiment: Inhibition of Influenza A virus A/PR/8/34 (H1N1) neuraminidase activity measured in infected MDCK cells using MUNANA as substrate assessed as fluorescence intensity after 48 hrs; format: cell-based; details: Influenza A virus (A/Puerto Rico/8/1934(H1N1))
Outline: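 MDCK cells (2 × 10^4/well) infected with A/PR/8/34 at MOI 0.01, with samples (0.7–166 μM, DMEM with 1% DMSO) added at the same time. After 1 h at 37 °C the cells were washed and fresh sample-containing DMEM added for 48 h. Supernatant NA activity was read with MUNANA for 45 min at 37 °C (ex 355/em 485 nm). Triplicate runs; EC50 by linear extrapolation; ribavirin 0.8–200 μM control.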

[3] = Selectivity index, ratio of cytotoxicity for MDCK cells to EC50 for Influenza A virus A/PR/8/34 (H1N1) neuraminidase activity; format: toxicity, cell-based; details: dog, read-out: Selectivity Index
Outline: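 SI calculated as CC50/EC50, with CC50 from the 72 h MDCK AlamarBlue assay and EC50 from the MUNANA neuraminidase assay on supernatants of PR8-infected MDCK cells at 48 h.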

Sequence of Neuraminidase (Influenza A virus) (B4URF0 as listed by the source): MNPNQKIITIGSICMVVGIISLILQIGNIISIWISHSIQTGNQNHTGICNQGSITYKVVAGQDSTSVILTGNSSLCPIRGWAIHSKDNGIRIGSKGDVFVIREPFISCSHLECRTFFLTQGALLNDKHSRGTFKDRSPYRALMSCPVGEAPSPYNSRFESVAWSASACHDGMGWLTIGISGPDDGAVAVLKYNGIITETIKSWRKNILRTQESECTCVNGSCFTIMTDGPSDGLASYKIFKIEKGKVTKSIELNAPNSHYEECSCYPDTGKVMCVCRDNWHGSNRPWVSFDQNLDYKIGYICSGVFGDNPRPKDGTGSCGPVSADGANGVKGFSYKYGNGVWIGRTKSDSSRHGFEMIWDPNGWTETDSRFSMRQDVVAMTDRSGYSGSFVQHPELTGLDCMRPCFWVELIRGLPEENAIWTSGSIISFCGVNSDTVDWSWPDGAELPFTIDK

Row | Structure (SMILES) | Activity [1] | inhibition [2] | selectivity ratio [3]
1 | COC(=O)C(C)OC(O[C@H]1[C@H](Oc2c(-c3ccc(O)cc3)oc3cc(O[C@@H]4O[C@@H](C)[C@H](O)[C@@H](O)[C@H]4O)cc(O)c3c2=O)O[C@@H](C)[C@H](O)[C@H]1O)C(O)C(=O)OC (stereo partly drawn) | Non-toxic | inactive | –
2 | COc1c(O)cc(C2CC(=O)c3c(O)c(C)c(O)c(C)c3O2)cc1O (stereo not drawn) | Non-toxic | – | 3.1
3 | C[C@@H]1O[C@@H](Oc2cc(O)c3c(=O)c(O[C@@H]4O[C@@H](C)[C@H](O)[C@@H](O)[C@H]4O[C@@H]4O[C@@H](C)[C@H](O)[C@@H](O)[C@H]4O)c(-c4ccc(O)cc4)oc3c2)[C@H](O)[C@H](O)[C@H]1O | Non-toxic | inactive | –
4 | COc1c(O)cc([C@@H]2CC(=O)c3c(O)c(C)c(O[C@@H]4O[C@H](CO)[C@@H](O)[C@H](O)[C@H]4O)c(C)c3O2)cc1O | Non-toxic | – | 34.4
5 | CC(=O)O[C@@H]1[C@@H](O)[C@@H](O[C@@H]2O[C@H](CO)[C@@H](O)[C@H](O)[C@H]2O)[C@H](Oc2c(-c3ccc(O)cc3)oc3cc(O[C@@H]4O[C@@H](C)[C@H](O)[C@@H](O)[C@H]4O)cc(O)c3c2=O)O[C@H]1C | Non-toxic | inactive | –
6 | CC(=O)O[C@@H]1[C@@H](O)[C@@H](O[C@@H]2O[C@H](CO)[C@@H](O)[C@@H](O)[C@H]2O)[C@H](Oc2c(-c3ccc(O)cc3)oc3cc(O[C@@H]4O[C@@H](C)[C@H](O)[C@@H](O)[C@H]4O)cc(O)c3c2=O)O[C@H]1C | Non-toxic | inactive | –
7 | COC(=O)C1(O)CC(C)OC1O[C@H]1[C@H](Oc2c(-c3ccc(O)cc3)oc3cc(O[C@@H]4O[C@@H](C)[C@H](O)[C@@H](O)[C@H]4O)cc(O)c3c2=O)O[C@@H](C)[C@H](O)[C@H]1O (stereo partly drawn) | Non-toxic | inactive | –
8 | C[C@@H]1O[C@@H](Oc2cc(O)c3c(=O)c(O[C@@H]4O[C@@H](C)[C@H](O)[C@@H](O)[C@H]4O[C@@H]4O[C@H](CO)[C@@H](O)[C@@H](O)[C@H]4O)c(-c4ccc(O)cc4)oc3c2)[C@H](O)[C@H](O)[C@H]1O | Non-toxic | inactive | –
9 | O=c1c(O[C@@H]2O[C@H](CO)[C@@H](O)[C@H](O)[C@H]2O)c(-c2ccc(O)cc2)oc2cc(O)cc(O)c12 [ASTRAGALIN] | Non-toxic | – | 12.4
